Laboratory results taken from publication PMC6407737 (Targeted Oncology, 2019).
Entries after “also recorded” stand apart in the source; their conditions may differ. Where two headings read alike, the source gives them in different places. Marks after values point to notes of the source that are not given here.

How the values were obtained:
[1] = cited from earlier work
[2] = liquid dispersion vs. tablet; with/without a high-calorie meal; cited from earlier work
[3] = test system: advanced or metastatic solid tumors; test: Investigator-assessed anti-tumor activity, RECIST version 1.1; type: in vivo, human
Outline: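 Open-label phase I study in Japanese and Taiwanese patients (ECOG 0–1) given oral drug once daily, continuously, in 28-day cycles at 50, 100 or 200 mg. CT/MRI at screening, at end of cycle 2, then every two cycles until treatment ended. Objective response was CR or PR; disease control was CR, PR or SD. Evaluable patients had baseline plus ≥1 post-baseline assessment. Analysis was descriptive on patients receiving ≥1 dose.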

[4] = rats; cited from earlier work
[5] = test system: advanced or metastatic non-hematologic malignancies; settings: FIH study; cited from earlier work
[6] = Phase I dose-finding study: safety, DLT and MTD; type: in vivo, human
Outline: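 Open-label 3 + 3 dose escalation in cohorts of three to six patients. Oral dosing was once daily, continuous, in 28-day cycles, starting at 50 mg, with 100 and 200 mg planned. DLT was assessed during cycle 1. MTD was the highest level with DLT in none or one of six patients, followed by an expansion cohort at that dose. AEs were graded by CTCAE v4.03 in all patients receiving ≥1 dose.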

[7] = dogs; cited from earlier work
MiaPaCa2 xenograft = settings: QD; cited from earlier work
[8] = Plasma and urine pharmacokinetics in cycle 1; type: in vivo, human
advanced solid tumors = settings: mixed populations of patients with advanced solid tumors; cited from earlier work
[9] = at lesser frequency than BI 853520; cited from earlier work
[10] = 200 mg QD, N = 10, geometric mean

In the case of `COc1cc(C(=O)NC2CCN(C)CC2)c(F)cc1Nc1ncc(C(F)(F)F)c(Oc2cccc3c2C(=O)N(C)C3)n1` [BI 853520], the “DLTs or DRAEs of grade ≥ 2” value ([1]; 50 mg QD or 100 mg QD) is given as “neither 50 mg QD or 100 mg QD had resulted in dose-limiting toxicities”, the “maximum tolerated dose (MTD)” value ([1]; QD continuous dosing, predominantly (92%) Caucasian population) is given as 200 mg and the “patients with grade 3 proteinuria” value ([1]; dose expansion phase of the FIH study) is given as 21%. For the same compound, the “impact of formulation and food on pharmacokinetics” value [2] was “neither formulation (liquid dispersion vs. tablet) nor administration with/without a high-calorie meal have notable impact”, the “confirmed objective response rate” value ([3]; 21 treated patients) was 5% and the disease control rate ([3]; 21 treated patients) was 29%. For the same compound, the “patients with progressive disease” value ([3]; 21 treated patients) was 57%, the “Best confirmed response: Complete response” value ([3]; N = 21) was 0 N (%) and the “Best confirmed response: Progressive disease” value ([3]; N = 21) was 12 (57) N (%). For the same compound, the “Best confirmed response: Stable disease” value ([3]; N = 21) was 5 (24)^d N (%), the “Best confirmed response: Objective response” value ([3]; N = 21, complete response or partial response) was 1 (5) N (%) and the “Best confirmed response: Disease control” value ([3]; N = 21, complete response, partial response, or stable disease) was 6 (29) N (%). For the same compound, the “Best confirmed response: Partial response” value ([3]; N = 21, patient with gastric cancer (100 mg cohort)) was 1 (5)^c N (%), the “median duration of disease control” value ([3]; six patients with confirmed disease control) was 3.7 months and the “principal toxicological target organs” value [4] was “gastrointestinal tract and liver”. For the same compound, the disease control rate [5] was 27%, the “median duration of disease control” value [5] was 3.3 months and the radiographic objective responses [5] was “no radiographic objective responses were reported”. The “evaluable patients treated at the MTD who experienced DLT” value ([6]; 200 mg QD) was “two of 15”, the “drug-related serious AEs” value ([6]; 21 treated patients) was “None of the SAEs was considered drug-related” and the “patients who discontinued treatment due to AEs” value ([6]; 21 treated patients) was 19%. For the same compound, the “patients with drug-related adverse events” value ([6]; 21 treated patients) was 90%, the “patients with drug-related diarrhea” value ([6]; 21 treated patients) was 38% and the “patients with drug-related nausea” value ([6]; 21 treated patients) was 29%. For the same compound, the “patients with drug-related proteinuria” value ([6]; 21 treated patients) was 48%, the “patients with drug-related vomiting” value ([6]; 21 treated patients) was 19% and the “patients with serious AEs (SAEs)” value ([6]; 21 treated patients) was 24%. The “dose-limiting toxicities during cycle 1” value ([6]; 50, 100, or 200 mg cohorts) was “no dose-limiting toxicities were observed; also recorded: no DLTs were observed”, the “Any drug-related AE” value ([6]; N = 21, all dose cohorts) was 19 (90) N (%) and the “Drug-related AE: AST increased” value ([6]; N = 21, all dose cohorts) was 1 (5) N (%). For the same compound, the “Drug-related AE: Abdominal pain upper” value ([6]; N = 21, all dose cohorts) was 1 (5) N (%), the “Drug-related AE: Anemia” value ([6]; N = 21, all dose cohorts) was 1 (5) N (%) and the “Drug-related AE: Back pain” value ([6]; N = 21, all dose cohorts) was 1 (5) N (%). The “Drug-related AE: Blood bilirubin increased” value ([6]; N = 21, all dose cohorts) was 1 (5) N (%), the “Drug-related AE: Blood creatinine increased” value ([6]; N = 21, all dose cohorts) was 1 (5) N (%) and the “Drug-related AE: Decreased appetite” value ([6]; N = 21, all dose cohorts) was 2 (10) N (%). The “Drug-related AE: Dehydration” value ([6]; N = 21, all dose cohorts) was 1 (5) N (%), the “Drug-related AE: Diarrhea” value ([6]; N = 21, all dose cohorts) was 8 (38) N (%) and the “Drug-related AE: Dupuytren’s contracture” value ([6]; N = 21, all dose cohorts) was 2 (10) N (%). The “Drug-related AE: Erectile dysfunction” value ([6]; N = 21, all dose cohorts) was 1 (5) N (%), the “Drug-related AE: Fatigue” value ([6]; N = 21, all dose cohorts) was 1 (5) N (%) and the “Drug-related AE: Inguinal hernia” value ([6]; N = 21, all dose cohorts) was 1 (5) N (%). The “Drug-related AE: Nausea” value ([6]; N = 21, all dose cohorts) was 6 (29) N (%), the “Drug-related AE: Proteinuria” value ([6]; N = 21, all dose cohorts) was 10 (48) N (%) and the “Drug-related AE: Rash, maculo-papular” value ([6]; N = 21, all dose cohorts) was 2 (10) N (%). The “Drug-related AE: Vomiting” value ([6]; N = 21, all dose cohorts) was 4 (19) N (%), the “maximum tolerated dose (MTD)” value ([6]; QD continuous daily dosing, 28-day cycles, Japanese and Taiwanese patients) was 200 mg and the “DLTs reported overall during the study” value ([6]; all treated patients, all cycles) was “three of 21”. The “principal toxicological target organs” value [7] was “gastrointestinal tract and liver”, the active dose (MiaPaCa2 xenograft) was 12.5 mg/kg and the “cumulative fraction excreted in urine” value ([8]; 200 mg QD cohort) was “less than 9%”. For the same compound, the “RA,AUC (accumulation ratio, AUC at steady state / single dose)” value [8, 10] was 2.15, the “RA,Cmax (accumulation ratio, Cmax at steady state / single dose)” value [8, 10] was 1.62 and the trough plasma concentrations ([8]; cycle 1, repeated QD dosing) was “stable from day 8 to day 28”. It also gave an AUC(0-inf) ([8]; human, plasma, oral, 200 mg, AUC0−∞, single dose, 200 mg QD cohort, N = 15, geometric mean) of 26.3 µM·h, an AUC ([8]; human, plasma, oral, 200 mg, AUCτ,1, single dose, 200 mg QD cohort, N = 15, geometric mean) of 15.3 µM·h and a Cmax ([8]; human, plasma, oral, 200 mg, Cmax, single dose, 200 mg QD cohort, N = 15, geometric mean) of 1570 nM. For the same compound, the Vd/F ([8]; human, plasma, oral, 200 mg, Vz/F, single dose, 200 mg QD cohort, N = 15, geometric mean) was 391 L, the Tmax ([8]; human, plasma, oral, 200 mg, tmax, single dose, 200 mg QD cohort, N = 15, median) was 2 h and the half-life ([8]; human, plasma, oral, 200 mg, t½, single dose, 200 mg QD cohort, N = 15, geometric mean) was 20.9 h. The “tmax,ss” value ([8]; multiple dose, steady state day 28, 200 mg QD, N = 10, median) was 2.94 h, the “CL/F,ss” value ([8]; multiple dose, steady state, 200 mg QD, N = 10, geometric mean) was 155 mL/min and the “fe0−24,ss” value ([8]; multiple dose, steady state, 200 mg QD, urine, N = 10, geometric mean) was 8.86%. For the same compound, the CL/F ([8]; single dose, 200 mg QD cohort, N = 15, geometric mean) was 216 mL/min and the “fe0–24” value ([8]; single dose, 200 mg QD cohort, urine, data for 13 patients, geometric mean) was 5.60^b %.

In the case of `CONC(=O)c1ccccc1Nc1cc(Nc2cc(C)nn2C(C)C)ncc1Cl` [GSK2256098], the “anti-tumor activity in phase I” value (advanced solid tumors) is given as “evidence of disease stabilization” and the proteinuria [9] is given as “Proteinuria has been reported”.

In the case of `CN(c1ncccc1CNc1nc(Nc2ccc3c(c2)CC(=O)N3)ncc1C(F)(F)F)S(C)(=O)=O` [PF-00562271], the “anti-tumor activity in phase I” value (advanced solid tumors) is listed as “evidence of disease stabilization” and the proteinuria [9] is listed as “Proteinuria has been reported”.

In the case of `CNC(=O)c1ccc(Nc2ncc(C(F)(F)F)c(NCc3nccnc3N(C)S(C)(=O)=O)n2)cc1` [VS-6063], the “anti-tumor activity in phase I” value (advanced solid tumors) is listed as “evidence of disease stabilization”.
